According to ChEMBL document CHEMBL1121756, “Structure-activity relationships of the cycloalkyl ring of phencyclidine” (J Med Chem, 1981):
Activity calls are given as the source filed them. No cut-off for these calls is given here.

Legend:
Rattus norvegicus [1] = organism: Rattus norvegicus; assay: Ability to displace 7.0 nM [3H]-PCP binding to rat brain homogenate relative to PCP
In short: (§1)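 Freshly prepared rat brain homogenate aliquots incubated 45 min at 4 °C with 7.0 nM [3H]PCP; bound radioligand measured by filtration. Displacement curve for each analogue fitted visually from a log-probit plot to give IC50. PCP run as standard in each assay, and each analogue's IC50 compared with it.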

Rattus norvegicus [2] = assay: Relative potency in the rat discriminative stimulus assay, expressed as mg of PCP (= 1.0 mg of compound); Did not generalize to PCP, No activity seen at doses of <=56 mg/Kg; assay type: functional, organism-based
In short: (§2)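 Male Fischer-derived CDF rats trained to discriminate PCP (3.0 mg/kg ip, 30 min before session) from saline in a two-choice, discrete-trial avoidance task. In tests, generalization counted if the group averaged ≥90% of 20 trials on the PCP lever. Relative potency versus PCP derived by standard bioassay statistics.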

Rattus norvegicus [3] = assay: Relative potency in the rat discriminative stimulus assay, expressed as mg of PCP (= 1.0 mg of compound); Did not generalize to PCP, Produced CNS depression at 56 mg/Kg; assay type: functional, organism-based
Rattus norvegicus [4] = organism: Rattus norvegicus; assay: Ability to displace 7.0 nM [3H]PCP binding to rat brain homogenate relative to PCP (IC50= 270 nM); in short: as §1
Rattus norvegicus [5] = organism: Rattus norvegicus; assay: Relative potency in the rat discriminative stimulus assay, expressed as mg of PCP (= 1.0 mg of compound); assay type: functional; in short: as §2
Rattus norvegicus [6] = organism: Rattus norvegicus; assay: Inhibitory concentration for [3H]PCP binding to rat brain homogenate relative to PCP; in short: as §1
Rattus norvegicus [7] = assay: Relative potency in the rat discriminative stimulus assay, expressed as mg of PCP (= 1.0 mg of compound); Did not generalize to PCP, Tonic seizures was observed at 56 mg/Kg; assay type: functional, organism-based; in short: as §2

Compound | Relative potency (Rattus norvegicus [1]) | Relative potency (Rattus norvegicus [5]) | other results
c1ccc(C2(N3CCCCC3)CC2)cc1 | 0.07 |  | Relative potency (Rattus norvegicus [2]): inactive
c1ccc(CN2CCCCC2)cc1 | 0.02 |  | Relative potency (Rattus norvegicus [3]): inactive
Cl.c1ccc(C2(N3CCCCC3)CCCCC2)cc1 [PHENCYCLIDINE HYDROCHLORIDE] |  | 1 | Relative potency (Rattus norvegicus [4]): 1; IC50 (Rattus norvegicus [6]): 270 nM
Cl.c1ccc(C2(N3CCCCC3)CCC2)cc1 | 0.08 | 0.19 | 
c1ccc(C2(N3CCCCC3)CCCCCCC2)cc1 | 0.72 |  | Relative potency (Rattus norvegicus [7]): inactive
Cl.c1ccc(C2(N3CCCCC3)CCCCCC2)cc1 | 0.23 | 0.06 | 
Cl.c1ccc(C2(N3CCCCC3)CCCC2)cc1 | 0.12 | 0.37 | 
